From ChEMBL document CHEMBL2040765, “Synthesis and anticancer activity of a series of norcantharidin analogues” (2012)

Columns and labels:
Assay type in all cases: functional
MCF7 [1] = assay: Growth inhibition of human MCF7 cells at 100 uM after 72 hrs y MTT assay; details: for inhibition of growth at 100 µM: Homo sapiens, MCF7, 72 h, read-out: GI
Procedure, shortened: (§1)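 Log-phase cells in supplemented DMEM (10% FBS, 4 mM glutamine, antibiotics; 37 °C, 5% CO2) were plated in duplicate at 2500–4000 cells/well. Compound was added 24 h later at a fixed 100 µM, from 40 mM DMSO stocks. After 72 h, MTT absorbance was read at 540 nm and expressed as percent growth inhibition; 100% means total inhibition.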

SW480 [2] = assay: Growth inhibition of human SW480 cells at 100 uM after 72 hrs y MTT assay; details: for inhibition of growth at 100 µM: Homo sapiens, SW480, 72 h, read-out: GI; procedure, shortened: as §1
A-431 [3] = assay: Growth inhibition of human A431 cells at 100 uM after 72 hrs y MTT assay; details: for inhibition of growth at 100 µM: Homo sapiens, A-431, 72 h, read-out: GI; procedure, shortened: as §1
A2780 [4] = assay: Growth inhibition of human A2780 cells at 100 uM after 72 hrs y MTT assay; details: for inhibition of growth at 100 µM: Homo sapiens, A2780, 72 h, read-out: GI; procedure, shortened: as §1
[5] = Growth inhibition of human SJ-G2 cells at 100 uM after 72 hrs y MTT assay; details: for inhibition of growth at 100 µM: Homo sapiens, SJ-G2, 72 h, read-out: GI; procedure, shortened: as §1
HT-29 [6] = assay: Growth inhibition of human HT-29 cells at 100 uM after 72 hrs y MTT assay; details: for inhibition of growth at 100 µM: Homo sapiens, HT-29, 72 h, read-out: GI; procedure, shortened: as §1
NCI-H460 [7] = assay: Growth inhibition of human H460 cells at 100 uM after 72 hrs y MTT assay; details: for inhibition of growth at 100 µM: Homo sapiens, NCI-H460, 72 h, read-out: GI; procedure, shortened: as §1
DU-145 [8] = assay: Growth inhibition of human DU145 cells at 100 uM after 72 hrs y MTT assay; details: for inhibition of growth at 100 µM: Homo sapiens, DU-145, 72 h, read-out: GI; procedure, shortened: as §1
[9] = Growth inhibition of human BE(2)-C cells at 100 uM after 72 hrs y MTT assay; details: for inhibition of growth at 100 µM: Homo sapiens, BE(2)-C, 72 h, read-out: GI; procedure, shortened: as §1
DU-145 [10] = assay: Growth inhibition of human DU145 cells after 72 hrs y MTT assay; details: DU-145, 72 h
Procedure, shortened: (§2)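 Cells kept in DMEM with 10% FBS, 10 mM sodium bicarbonate, penicillin, streptomycin and 4 mM glutamine at 37 °C under 5% CO2. Log-phase cells were plated in duplicate at 2500–4000 cells/well. After 24 h, compound in medium was added; analogue stocks were 40 mM in DMSO. Growth was read after 72 h by MTT absorbance at 540 nm in dose-response testing.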

A-431 [11] = assay: Growth inhibition of human A431 cells after 72 hrs y MTT assay; details: A-431, 72 h; procedure, shortened: as §2
MCF7 [12] = assay: Growth inhibition of human MCF7 cells after 72 hrs y MTT assay; details: MCF7, 72 h; procedure, shortened: as §2
[13] = Growth inhibition of human SJ-G2 cells after 72 hrs y MTT assay; details: SJ-G2, 72 h; procedure, shortened: as §2
A2780 [14] = assay: Growth inhibition of human A2780 cells after 72 hrs y MTT assay; details: A2780, 72 h; procedure, shortened: as §2
NCI-H460 [15] = assay: Growth inhibition of human H460 cells after 72 hrs y MTT assay; details: NCI-H460, 72 h; procedure, shortened: as §2
[16] = Growth inhibition of human BE(2)-C cells after 72 hrs y MTT assay; procedure, shortened: as §2
SW480 [17] = assay: Growth inhibition of human SW480 cells after 72 hrs y MTT assay; details: SW480, 72 h; procedure, shortened: as §2
HT-29 [18] = assay: Growth inhibition of human HT-29 cells after 72 hrs y MTT assay; details: HT-29, 72 h; procedure, shortened: as §2

Compound: O=C1O[C@H](OCC2CO2)[C@@H]2[C@H]1[C@H]1CC[C@@H]2O1 (stereo in doubt; 19)
- growth inhibition (GI) (MCF7 [1]): 37%
- growth inhibition (GI) (SW480 [2]): 32%
- inhibition of growth at 100 µM (A-431 [3]): 35%
- growth inhibition (GI) (A2780 [4]): 46%
- growth inhibition (GI) [5]: 75%
- growth inhibition (GI) (HT-29 [6]): 69%
- inhibition of growth at 100 µM (NCI-H460 [7]): 11%
- inhibition of growth at 100 µM (DU-145 [8]): 33%

Compound: CC1OC1CO[C@@H]1OC(=O)[C@H]2[C@@H]1[C@@H]1CC[C@H]2O1 (stereo not given in full)
- inhibition of growth at 100 µM (MCF7 [1]): 27%
- inhibition of growth at 100 µM (SW480 [2]): 17%
- inhibition of growth at 100 µM (A-431 [3]): 18%
- inhibition of growth at 100 µM (A2780 [4]): 26%
- inhibition of growth at 100 µM [5]: 80%
- inhibition of growth at 100 µM [9]: 23%
- inhibition of growth at 100 µM (HT-29 [6]): 70%
- inhibition of growth at 100 µM (NCI-H460 [7]): 9%
- inhibition of growth at 100 µM (DU-145 [8]): 17%

Compound: O=C1O[C@@H](OCC2CO2)[C@@H]2[C@H]1[C@H]1CC[C@@H]2O1 (stereo in doubt; 22)
- inhibition of growth at 100 µM (MCF7 [1]): 40%
- inhibition of growth at 100 µM (SW480 [2]): 28%
- growth inhibition (GI) (A-431 [3]): 28%
- inhibition of growth at 100 µM [5]: 76%
- inhibition of growth at 100 µM [9]: 38%
- inhibition of growth at 100 µM (HT-29 [6]): 74%
- growth inhibition (GI) (NCI-H460 [7]): 14%
- growth inhibition (GI) (DU-145 [8]): 30%

Compound: C/C=C/CO[C@H]1OC(=O)[C@H]2[C@@H]1[C@@H]1CC[C@H]2O1
- GI50 (DU-145 [10]): > 100 µM
- GI50 (A-431 [11]): > 100 µM
- GI50 (MCF7 [12]): 77 µM
- GI50 [13]: 55 µM
- GI50 (A2780 [14]): 57 µM
- GI50 (NCI-H460 [15]): > 100 µM
- GI50 [16]: 84 µM
- GI50 (SW480 [17]): 93 µM
- GI50 (HT-29 [18]): 42 µM

Compound: O=C1O[C@@H](OCC2CO2)[C@@H]2[C@H]1[C@H]1CC[C@@H]2O1 (stereo in doubt; 21)
- growth inhibition (GI) (MCF7 [1]): 33%
- growth inhibition (GI) (SW480 [2]): 23%
- inhibition of growth at 100 µM (A-431 [3]): 22%
- inhibition of growth at 100 µM (A2780 [4]): 42%
- growth inhibition (GI) [5]: 73%
- growth inhibition (GI) [9]: 35%
- growth inhibition (GI) (HT-29 [6]): 68%
- inhibition of growth at 100 µM (NCI-H460 [7]): 7%
- inhibition of growth at 100 µM (DU-145 [8]): 25%

Compound: CC1OC1CO[C@H]1OC(=O)[C@H]2[C@@H]1[C@@H]1CC[C@H]2O1 (stereo in doubt; 24)
- inhibition of growth at 100 µM (MCF7 [1]): 46%
- inhibition of growth at 100 µM (SW480 [2]): 37%
- growth inhibition (GI) (A-431 [3]): 17%
- growth inhibition (GI) (A2780 [4]): 58%
- inhibition of growth at 100 µM [5]: 79%
- inhibition of growth at 100 µM [9]: 53%
- inhibition of growth at 100 µM (HT-29 [6]): 68%
- growth inhibition (GI) (NCI-H460 [7]): 9%
- growth inhibition (GI) (DU-145 [8]): 20%

Compound: O=C1OC(=O)C2C3CCC(O3)C12 (stereo not given) [DEMETHYL-CANTHARIDIN]
- GI50 (DU-145 [10]): 90 µM
- GI50 (A-431 [11]): 72 µM
- GI50 (MCF7 [12]): 34 µM
- GI50 [13]: 23 µM
- GI50 (A2780 [14]): 27 µM
- GI50 (NCI-H460 [15]): > 100 µM
- GI50 [16]: 36 µM
- GI50 (SW480 [17]): 41 µM
- GI50 (HT-29 [18]): 23 µM

Compound: CCOP(=O)(OCC)OCCCO[C@H]1OC(=O)[C@H]2[C@@H]1[C@@H]1CC[C@H]2O1
- GI50 (DU-145 [10]): 84 µM
- GI50 (A-431 [11]): 87 µM
- GI50 (MCF7 [12]): 20 µM
- GI50 [13]: 43 µM
- GI50 (A2780 [14]): 22 µM
- GI50 (NCI-H460 [15]): > 100 µM
- GI50 [16]: 9 µM
- GI50 (SW480 [17]): 9 µM
- GI50 (HT-29 [18]): 17 µM

Compound: CCCCCO[C@H]1OC(=O)[C@H]2[C@@H]1[C@@H]1CC[C@H]2O1
- GI50 (DU-145 [10]): > 100 µM
- GI50 (A-431 [11]): 68 µM
- GI50 (MCF7 [12]): 27 µM
- GI50 [13]: 37 µM
- GI50 (A2780 [14]): 20 µM
- GI50 (NCI-H460 [15]): > 100 µM
- GI50 [16]: 38 µM
- GI50 (SW480 [17]): 39 µM
- GI50 (HT-29 [18]): 32 µM

Compound: C/C=C/CO[C@@H]1OC(=O)[C@H]2[C@@H]1[C@@H]1CC[C@H]2O1
- GI50 (DU-145 [10]): > 100 µM
- GI50 (A-431 [11]): > 100 µM
- GI50 (MCF7 [12]): > 100 µM
- GI50 [13]: 35 µM
- GI50 (A2780 [14]): > 100 µM
- GI50 (NCI-H460 [15]): > 100 µM
- GI50 [16]: 63 µM
- GI50 (SW480 [17]): > 100 µM
- GI50 (HT-29 [18]): 31 µM

Compound: O=C1O[C@H](OCC2CO2)[C@@H]2[C@H]1[C@H]1CC[C@@H]2O1 (stereo in doubt; 20)
- inhibition of growth at 100 µM (MCF7 [1]): 43%
- inhibition of growth at 100 µM (SW480 [2]): 16%
- growth inhibition (GI) (A-431 [3]): 18%
- growth inhibition (GI) (A2780 [4]): 83%
- inhibition of growth at 100 µM [5]: 59%
- inhibition of growth at 100 µM [9]: 42%
- inhibition of growth at 100 µM (HT-29 [6]): 52%
- growth inhibition (GI) (NCI-H460 [7]): 7%
- growth inhibition (GI) (DU-145 [8]): 21%

Compound: CC1OC1CO[C@H]1OC(=O)[C@H]2[C@@H]1[C@@H]1CC[C@H]2O1 (stereo in doubt; 23)
- growth inhibition (GI) (MCF7 [1]): 61%
- growth inhibition (GI) (SW480 [2]): 41%
- growth inhibition (GI) (A-431 [3]): 35%
- inhibition of growth at 100 µM (A2780 [4]): 55%
- growth inhibition (GI) [5]: 88%
- growth inhibition (GI) [9]: 54%
- growth inhibition (GI) (HT-29 [6]): 75%
- growth inhibition (GI) (NCI-H460 [7]): 24%
- inhibition of growth at 100 µM (DU-145 [8]): 37%

Compound: O=C1O[C@H](O)[C@@H]2[C@H]1[C@H]1CC[C@@H]2O1
- GI50 (DU-145 [10]): > 100 µM
- GI50 (A-431 [11]): > 100 µM
- GI50 (MCF7 [12]): > 100 µM
- GI50 [13]: 15 µM
- GI50 (A2780 [14]): > 100 µM
- GI50 (NCI-H460 [15]): > 100 µM
- GI50 [16]: 28 µM
- GI50 (SW480 [17]): > 100 µM
- GI50 (HT-29 [18]): 14 µM
